In PubChem BioAssay:
Active and inactive are the calls of the source.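 Rule for the calls, unless noted: active = fluorescence slope higher than the sample average by over 3 SD (cut at about -0.22 in these data, passing the limit was not always enough); inactive = the rest.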

Columns and labels:
[1] = inhibitors of TNFa-induced NFkB p65 translocation, primary screen, imaging, HUVEC, MLSMR starter and 10KST1 sets (AID 438;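 active = inhibition above 20% together with a positive visual image hit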;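 note: compound added about 3h40 before a 20 min TNFalpha stimulation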;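 for inhibition: signal is the nuclear over cytoplasmic p65 intensity ratio per well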); conditions: HUVEC TNFa-induced p65 nuclear translocation; cell count: measured here: nuclei count (cytotoxicity indicator), at 2.08 µM; inhibition: at 2 µM, stronger effect = higher value, 0% TNFa-plus-vehicle, 100% no-TNFa wells
[2] = reduction of polyQ htt aggregates in cells – imaging, exon1htt(103Q)mCFP cells, high-content imaging, primary screen (AID 483;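 active = visual image review flags a hit and inhibition of aggregation exceeds 20%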;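 note: compound exposure lasted 3 days before fixation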;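 for nuclei count: percent of the per-plate median nuclei count of sample wells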); conditions: exon1htt(103Q)mCFP cell line, aggregate imaging, at 2 µM; inhibition of aggregation: stronger effect = higher value; nuclei count: measured here: cell count, toxicity
[3] = endothelial E-selectin expression blockers – imaging, HUVEC, immunofluorescence, MLSMR starter and 10KST1 sets, primary screen (AID 487;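 active = visually confirmed hit in the image check and inhibition above 20%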;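 for inhibition: signal is fraction of cell area covered by stained E-selectin grains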;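 for nuclei count: 100% = median nuclei count of all wells on the same plate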); conditions: HUVEC TNFalpha-induced E-selectin immunofluorescence imaging, at 2 µM; inhibition: stronger effect = higher value; nuclei count: measured here: cell number, toxicity
[4] = target: Voltage-gated potassium channel subunit beta-2 (Rattus norvegicus) (UniProt P62483); assay: inhibitors of rat Kvbeta2 reductase activity – biochemical, NADPH fluorescence, primary screen (AID 622); conditions: recombinant KvBeta, 4-cyanobenzaldehyde reduction, at 10 µM, stronger effect = higher value;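 note: slope of raw intensity against log time taken from 70 to 1610 s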
Voltage-gated potassium channel subunit beta-2 (Rattus norvegicus), sequence (P62483 whole entry, looked up): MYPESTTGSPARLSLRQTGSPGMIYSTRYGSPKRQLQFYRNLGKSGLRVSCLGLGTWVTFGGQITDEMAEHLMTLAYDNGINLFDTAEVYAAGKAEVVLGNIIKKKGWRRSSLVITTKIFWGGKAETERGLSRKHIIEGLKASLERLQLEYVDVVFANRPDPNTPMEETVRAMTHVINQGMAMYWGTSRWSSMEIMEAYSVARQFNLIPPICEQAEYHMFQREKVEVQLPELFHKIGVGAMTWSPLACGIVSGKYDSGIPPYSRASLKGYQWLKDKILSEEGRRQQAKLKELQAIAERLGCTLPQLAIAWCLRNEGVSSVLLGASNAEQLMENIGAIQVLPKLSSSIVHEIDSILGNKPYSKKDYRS

[5] = target: Voltage-gated potassium channel subunit beta-2 (Rattus norvegicus) (UniProt P62483); assay: enhancers of rat Kvbeta2 NADPH turnover – biochemical, NADPH fluorescence, primary screen (AID 623;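 active = NADPH fluorescence slope more negative than the mean of all samples by about 3 SD, 99.7% confidence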;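 note: fluorescence intensity change per second fitted from 20 to 320 s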); conditions: Recombinant KvBeta, NADPH fluorescence decrease slope, 10 min; at 10 µM; stronger effect = lower value
[6] = target: Muscarinic acetylcholine receptor M4 (Homo sapiens) (UniProt P08173); assay: M4-linked GIRK flux change, two-sided – cell-based, HEK293 M4/GIRK, thallium flux, BTC-AM, M4 allosteric agonist project, primary screen (AID 625;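 active = fluorescence slope after compound addition differing from the mean of all tested samples at 99.7% confidence, mostly higher but some lower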;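 note: thallium influx through GIRK channels coupled to M4 in HEK293 cells with BTC-AM dye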); conditions: at 10 µM, actives lie on both sides
Muscarinic acetylcholine receptor M4 (Homo sapiens), sequence (P08173 whole entry, looked up): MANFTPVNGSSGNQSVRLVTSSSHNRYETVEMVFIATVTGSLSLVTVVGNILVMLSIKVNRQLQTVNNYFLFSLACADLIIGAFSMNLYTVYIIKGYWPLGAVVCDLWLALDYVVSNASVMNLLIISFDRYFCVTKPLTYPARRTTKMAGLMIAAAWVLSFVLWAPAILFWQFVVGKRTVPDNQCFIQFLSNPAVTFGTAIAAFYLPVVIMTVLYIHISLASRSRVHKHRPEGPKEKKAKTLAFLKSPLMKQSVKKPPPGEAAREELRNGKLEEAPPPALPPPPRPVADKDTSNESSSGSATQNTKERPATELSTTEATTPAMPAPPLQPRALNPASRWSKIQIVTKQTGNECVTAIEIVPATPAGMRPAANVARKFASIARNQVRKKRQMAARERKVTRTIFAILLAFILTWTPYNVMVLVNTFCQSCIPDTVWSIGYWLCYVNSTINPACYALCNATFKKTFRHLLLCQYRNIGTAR
Method in brief: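 Assay system: HEK293 cells with M4 receptor and GIRK channels / Controls: carbachol and DMSO controls / Schedule: 1 h dye loading, 2 min kinetic read / Technique: kinetic fluorescence with BTC-AM dye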

[7] = blockers of RIG-like receptor reporter activation – cell-based, Sendai virus stimulus, luciferase, 10K MLSCN set, TLR/RLR signaling modifier project, primary screen (AID 602276;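 active = inhibition at or above 50% at 10 µM; inactive = inhibition below 50%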;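 note: firefly luciferase from ISG56 promoter only with Renilla not read in this screen; 0% = Sendai virus plus DMSO and 100% = medium plus DMSO without virus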); conditions: HEK293 RL24 IRF3 luciferase reporter, at 10 µM, stronger effect = higher value
[8] = TLR3 IRF3 reporter activation blockers – cell-based, poly I:C stimulus, luciferase, 10K MLSCN set, primary screen (AID 602277;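 active = inhibition of the reporter signal at or above 50%; inactive = inhibition below 50%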); conditions: HEK293-TLR3 RL24 IRF3 luciferase reporter, at 10 µM, stronger effect = higher value

Row | SMILES | cell count [1] | inhibition [1] | inhibition of aggregation [2] | nuclei count [2] [%] | inhibition [3] | nuclei count [3] [%] | fluorescence slope [4] | NADPH fluorescence slope [5] | fluorescence slope [6] | inhibition [7] | inhibition [8]
1 | Cc1cc(C)nc(SCc2nnc(SCc3ccccc3Cl)o2)n1 | 428 | -8.3% (inactive) | 16.9% (inactive) | 110 | -33.4% (inactive) | 98.3 | -0.468 (inactive) | -0.000278 (inactive) | 0.00428 (inactive) | 6.47% (inactive) | 0.418% (inactive)
2 | CCOc1ccc2[nH]c(=O)c(CN(Cc3ccccc3)C(=O)N3CCCC3)cc2c1 | 497 | -14.1% (inactive) | 14.8% (inactive) | 67.9 | 54.1% (inactive) | 48.2 | -0.475 (inactive) | 6.7e-06 (inactive) | 0.00557 (inactive) | 10.6% (inactive) | 25.9% (inactive)
3 | CC(C(=O)NCc1cccnc1)N1C(=O)c2ccccc2C1=O (stereo not drawn) | 783 | 5.5% (inactive) | 3.6% (inactive) | 105 | -39.6% (inactive) | 132 | -0.607 (inactive) | 1.7e-05 (inactive) | 0.00555 (inactive) | -0.398% (inactive) | 10.3% (inactive)
4 | COC(=O)c1ccc(CN(c2ccccc2OC)S(=O)(=O)c2cccs2)o1 | 666 | 8.1% (inactive) | -4.4% (inactive) | 113 | 44.1% (inactive) | 98.6 | -0.534 (inactive) | -5.7e-05 (inactive) | 0.00695 (inactive) | 3.68% (inactive) | 7.96% (inactive)
5 | CCN(c1ccccc1)S(=O)(=O)c1ccc(F)cc1C | 207 | 4.7% (inactive) | -4.7% (inactive) | 66.7 | -11.8% (inactive) | 119 | -0.58 (inactive) | -2.3e-05 (inactive) | 0.00509 (inactive) | 12.3% (inactive) | 22.6% (inactive)
6 | CCOC(=O)N1CCN(C(=O)Nc2ccc(Cl)cc2)CC1 | 356 | -3.2% (inactive) | 10.6% (inactive) | 99.4 | 21.3% (inactive) | 103 | -0.462 (inactive) | -4.1e-05 (inactive) | 0.00495 (inactive) | 10.8% (inactive) | 3.42% (inactive)
7 | Cc1nnc(NC2CCCCC2)[nH]c1=O | 358 | 5.3% (inactive) | -1.6% (inactive) | 103 | -59.1% (inactive) | 115 | -0.592 (inactive) | -3.6e-05 (inactive) | 0.00733 (inactive) | 12.6% (inactive) | 14.5% (inactive)
8 | COCCCNC(=O)CCc1nc2cccnc2n1Cc1ccc(OC)cc1 | 462 | 4.3% (inactive) | -13.4% (inactive) | 124 | -16.4% (inactive) | 98.8 | -0.286 (inactive) | -2.5e-05 (inactive) | 0.006 (inactive) | 14.4% (inactive) | 1.17% (inactive)
9 | Cc1cc(C(=O)Nc2cc(C)n(Cc3ccc(Cl)cc3)n2)no1 | 240 | 9.5% (inactive) | -10.6% (inactive) | 98.8 | -39.5% (inactive) | 88.4 | -0.483 (inactive) | -1.4e-05 (inactive) | 0.0053 (inactive) | -11.3% (inactive) | -27.1% (inactive)
10 | CN(c1ccccc1)C(c1ccc(F)cc1)c1nnnn1CC1CCCO1 (stereo not drawn) | 762 | -2.9% (inactive) | -1.8% (inactive) | 100 | -61.8% (inactive) | 132 | -0.288 (inactive) | -1.6e-05 (inactive) | 0.00686 (inactive) | 16% (inactive) | 42.3% (inactive)
11 | CCOC(=O)c1cc(-c2ccc3c(c2)OCO3)nc2onc(C)c12 | 402 | 3.7% (inactive) | 21.3% (inactive) | 64.3 | -64.2% (inactive) | 106 | -0.00965 (inactive) | -7.8e-06 (inactive) | 0.00537 (inactive) | -6.27% (inactive) | -18.4% (inactive)
12 | Cc1ccccc1N1CC(c2nc3ccccc3[nH]2)CC1=O (stereo not drawn) | 385 | 3% (inactive) | -1.2% (inactive) | 107 | -7.2% (inactive) | 110 | -0.478 (inactive) | -1.5e-05 (inactive) | 0.0056 (inactive) | -2.87% (inactive) | 98.3% (active)
13 | Cn1cccc1-c1nc2ccc(NC(=O)c3ccco3)cc2[nH]1 | 293 | -0.9% (inactive) | -0.8% (inactive) | 86.3 | -8.2% (inactive) | 110 | -0.429 (inactive) | 1e-06 (inactive) | 0.00457 (inactive) | -37.6% (inactive) | -102% (inactive)
